In ChEMBL document CHEMBL4513216, “Probing the Open Global Health Chemical Diversity Library for Multistage-Active Starting Points for Next-Generation Antimalarials” (ACS Infect Dis, 2020):

Assay: Toxicity liver stage against HepG2, at 10uM
Type: cell-based
Design: test concentration 10 uM, cell line HepG2-A16-CD81EGFP
Conditions: human, HepG2-A16-CD81EGFP cells; read-out: INHIBITION
Procedure, shortened: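 Uninfected HepG2-A16-CD81EGFP cells, 3 × 10^3 per well, 1536-well, plated on prespotted compound at 10 μM final, parasite-free screening media added to match infected plates; puromycin 10 μM positive, DMSO 0.5% negative; run in parallel with 48 h PbLuc assay at 37 °C, 5% CO2; viability by CellTiter-Glo luminescence, normalized to controls.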

| SMILES | cytotoxicity at 10 µM [%] |
| --- | --- |
| COC(=O)[C@H](C)NC(=O)CSCc1nc2sc(C(C)C)cc2c(=O)[nH]1 | 2.87 |
| Cn1cc(NC(=O)CNC(=O)N2CCN(c3ccc(Cl)cc3)CC2)cn1 | 6.9 |
| Cc1nn2c(-c3cnn(C)c3)nnc2s1 | -15.4 |
| Cc1cc(C)nc(NCCCC(=O)NCCn2ccc3ccccc32)n1 | -0.1 |
| NC(=O)C1CCN(C(=O)c2cc(Br)ccc2-n2cnnn2)CC1 | 13.1 |
| Cc1noc(C)c1CCC(=O)N1CCN(CCn2cccn2)CC1 | -24.2 |
| Cc1noc(-c2ccc(N3CCCC(C(=O)N4CCSCC4)C3)nc2)n1 (stereo not given) | -2.45 |
| Cc1ccc(N2CC[C@H](OCC3CC3)[C@@H]2Cc2cnn(C)c2)nn1 | -10.7 |
| CCN(Cc1nonc1C)C(=O)Cn1nc(C(F)(F)F)cc1C1CC1 | 1.45 |
| Cc1nn(C)c2c(=O)n(Cc3ccccc3)nnc12 | 5.53 |
| Cc1cccc(-n2nnnc2C2(NCc3ccco3)CCCCC2)c1 | 6.27 |
| Cn1ccc(C(=O)N2CCCC2c2cc(CCO)[nH]n2)n1 (stereo not given) | 3.31 |
| CC(C)C(=O)N1CCC(c2c(C(N)=O)sc3ccccc23)C1 (stereo not given) | -2.66 |
| COCC(=O)N1CCCC(c2nc(N)ncc2-c2cccc(F)c2)C1 (stereo not given) | -0.6 |
| Cc1cc(Cc2ccccc2)cc(C2CCCNC2)n1 (stereo not given) | -5.89 |
| c1cc(CCNc2ncc(-c3cnccn3)c(C3CC3)n2)ccn1 | 13.5 |
| C[C@@H]1CN2C[C@H](O)CC2CN1Cc1ccc2nccnc2c1 (stereo not given in full) | 5.62 |
| C[C@H]1CN2C[C@H](O)CC2CN1Cc1ccncc1 (stereo not given in full) | -3.02 |
| COc1cccc(S(=O)(=O)N2C[C@H](OC)[C@]3(CCCO3)C2)c1 | -25.7 |
| CC(C)CNC(=O)C[S+]([O-])Cc1csc(C2CCCCC2)n1 (stereo not given) | -48.5 |
| CN(Cc1c(F)cccc1Cl)C(=O)Cn1cnc(C#N)n1 | -5.5 |
| CC(C)(NCc1cccc(C(N)=O)c1)c1ccc2c(c1)OCO2 | 3.15 |

| SMILES | cytotoxicity at 10 µM [%] |
| --- | --- |
| CNC(=O)c1cccc(CN2CCN(C3=NCC(C)(C)S3)CC2)c1 | -2.37 |
| CC(C)OCCN1CCC(Nc2ncc(Br)cn2)CC1 | 2.83 |
| Cc1cc(CN(C)C(=O)CNS(=O)(=O)c2cccs2)no1 | -33.4 |
| CNC(=O)N1CCOCC1c1c(C)nn(C)c1C (stereo not given) | -7.11 |
| CC1CCC(NS(=O)(=O)CC(=O)NC2(C(N)=O)CCCC2)CC1 (stereo not given) | -4.12 |
| Cc1cccc(OCCNC(=O)Cn2ccc(C)cc2=O)c1 | -1.63 |
| COc1ccc(CNc2nc(N3CCOCC3)ns2)cc1 | -4.77 |
| NC(=O)N1CCCC1COC(=O)c1cc(F)ccc1F (stereo not given) | -0.743 |
| COCCN1CCC(NC(=O)Nc2cccc(F)c2)C1 (stereo not given) | -0.898 |
| CCc1nc(C2CCCN(C(=O)C3=NN(C(C)C)C(=O)CC3)C2)no1 (stereo not given) | -7.28 |
| CCc1nc2c(s1)C(N(C)C(=O)c1cc[nH]n1)CCC2 (stereo not given) | 7.76 |
| O=C(NCCCn1cccn1)N1CCCC1c1ccsc1 (stereo not given) | -7.86 |
| Cc1nn(C)c(C)c1C1COCCN1c1ncnc2c(C)cccc12 (stereo not given) | 6.54 |
| CC(Cn1cncn1)NC(=O)Nc1ccc(COC2CCCC2)cc1 (stereo not given) | -1.47 |
| CCOC(=O)NCCNC(=O)c1cc(Br)cn1C(C)C | 9.08 |
| CCNC(=O)Cc1c(C)nc2c(c1C)c(=O)[nH]n2C | 2.62 |
| CN(C)C(=O)Cn1cc(C(=O)N2CCCc3cccc(F)c32)nn1 | 1.81 |
| CN(Cc1ccccc1)C(=O)CCNc1ncccc1C#N | 4.55 |
| CC(NC(=O)NCCNc1cccc(F)c1C#N)c1nccs1 (stereo not given) | -1.84 |
| N#CC1(NC(=O)c2ccn(-c3ccccc3Cl)n2)CCSC1 (stereo not given) | 0.462 |
| CC(C)COC(C)C(=O)N1CCCCC1 (stereo not given) | -5.66 |
| CS(=O)(=O)CCN(Cc1cccc(O)c1)C1CCC(O)CC1 (stereo not given) | 5.38 |

| SMILES | cytotoxicity at 10 µM [%] |
| --- | --- |
| CC(=O)Nc1nc(C(=O)NCCOc2cccc(F)c2)cs1 | 7.9 |
| O=C(Cn1cnnn1)Nc1ccc(F)cc1OCC1CC1 | 5.38 |
| CCN(Cc1cccs1)C(=O)c1ccc(=O)n(C)c1 | -9.56 |
| O=C(CCc1ccccc1)N1CCC(c2n[nH]c(C3CC3)n2)CC1 | -5.35 |
| Cc1noc(C(C)N2CCc3[nH]c4ccc(Cl)cc4c3C2)n1 (stereo not given) | 1.99 |
| Cc1cc(CNc2ccccc2N2CCCCC2)no1 | -1.31 |
| COCCc1noc(CN(C)c2cc(C)ncn2)n1 | 11.9 |
| Cc1nc(CNC(=O)N(Cc2ccccc2)CC(C)(C)O)oc1C | -2.28 |
| Cc1ccc(CNC(=O)N2CCc3ccccc3C2CO)s1 (stereo not given) | 2 |
| O=C(NC1CC1)c1cc(NC(=O)N2CCCC(O)C2)ccc1Cl (stereo not given) | -15.5 |
| O=C(c1ccccc1)N1CCOC2CNCC[C@H]21 (stereo not given in full) | -114 |
| O=C(c1ccccc1)N1CCO[C@@H]2CNC[C@@H]21 | -100 |
| CCOCC1CN(S(=O)(=O)C2CC2)Cc2nn(C)cc21 (stereo not given) | -112 |
| O=C(c1cccnc1)N1C[C@@H]2OCCN(CCN3CCCC3)[C@@H]2C1 | -71.2 |
| COCCC1COC2(CCN(C(=O)Cc3ccccc3)CC2)C1 (stereo not given) | -69.2 |
| Cn1cc(C[C@H]2[C@@H](OCC3CC3)CCN2C(=O)c2ccc[nH]2)cn1 | -72.7 |
| CN1CC2(CCN(C(=O)c3coc4c3C(=O)CCC4)C2)OC1=O (stereo not given) | -2.36 |
| Cc1cc(N2CCCN(C(=O)Cc3cc(F)cc(F)c3)CC2)ccn1 | -6.7 |
| c1ccc(CN2CCC(Cc3noc(C4CC4)n3)CC2)cc1 | 5.56 |
| CN1CCC(N2CCC(c3ccccc3C(=O)O)C2)CC1 (stereo not given) | -1.05 |
| CC(C)[C@H](Nc1nc(C2CCCC2)nc2c1cnn2C)C(N)=O | -51.5 |
| CN1CCC(CNC(=O)CCSc2ccc3c(c2)OCCO3)C1 (stereo not given) | -3.13 |

| SMILES | cytotoxicity at 10 µM [%] |
| --- | --- |
| CCC(O)C1CCN(C(=O)Nc2nc(-c3ccccc3)ns2)CC1 (stereo not given) | -130 |
| COc1ccccc1CCC(=O)N1C[C@H](c2ccccc2)[C@@H](N)C1 | -3.79 |
| CC(C)CN1CCC(c2nnc(CN3CCCC3)n2C2CC2)CC1 | -8.85 |
| Cc1nc(NCc2coc(-c3ccccc3)n2)cc(C2CCNCC2)n1 | 7.94 |
| CC(C)c1noc(C2CCCN2S(=O)(=O)Cc2ccc(F)cc2)n1 (stereo not given) | 3.88 |
| COc1ccc2[nH]cc(CCNC(=O)C3CCCN(C(C)=O)C3)c2c1 (stereo not given) | -5.58 |
| CC(C)=CCC1(CO)CCCN(S(C)(=O)=O)C1 (stereo not given) | -5.13 |
| Nc1ccnc(N2CCC(CCc3ccccc3)(C(=O)O)CC2)n1 | -3.65 |
| CNCC(=O)N[C@H]1CN(c2nc(C)c3c(n2)CCCC3)C[C@@H]1C1CC1 | 13.2 |
| Cc1ccc(C)c2c(O)cc(CNCC(N)=O)nc12 | -3.35 |
| CN(C)c1cncc(-c2ccnc3c2ccn3C)n1 | 5.51 |
| CN1C(=O)C2(CCCN(C(=O)c3ccc(=O)n(C)n3)C2)c2ccccc21 (stereo not given) | 4.65 |
| CC(C)=CCN1C[C@@H](C(=O)O)C[C@H](C(=O)Nc2ccc(C)nc2)C1 | 5.67 |
| Cc1noc(CN(C)c2nc(-c3ccco3)nc3c2CCN(C)CC3)n1 | -0.0198 |
| COc1ccc(Cn2cc(C(=O)N(C)CCN(C)C)nn2)cc1 | 7.13 |
| O=C(O)COc1ccc(CN2CCCC(CCc3ccccc3)C2)cc1 (stereo not given) | 12.1 |
| COCCCN1C(=O)CC[C@H]2CN(c3cnc4ccccc4n3)CC[C@H]21 | 5.77 |
| CCc1cc(CN(Cc2cccnc2)C2CN3CCC2CC3)on1 (stereo not given) | 2.09 |
| COc1cccc(OCC2CCCN(C(=O)Cc3cccc(O)c3)C2)c1 (stereo not given) | -18.9 |
| Cc1ccc(C)c2c(O)cc(CNCc3ccc(S(N)(=O)=O)cc3)nc12 | -9.06 |
| O=C(CN1CC(n2cccn2)C1)NCCCN1CCCC1=O | -29.9 |
| CC(C)c1ncc2c(n1)CN(Cc1nc(-c3ccccn3)no1)CC2 | 1.59 |

| SMILES | cytotoxicity at 10 µM [%] |
| --- | --- |
| CCc1ncc2c(n1)CN(Cc1nc(-c3cccs3)no1)CC2 | -7.82 |
| Cn1ccc(C(=O)N2CCN(c3nccs3)CC2)cc1=O | -18.1 |
| Cn1cc(C(=O)N2CCN(c3ncccn3)CC2)ccc1=O | -7.82 |
| CCOc1ccccc1CNCC1CCN(CC(C)O)CC1 (stereo not given) | -9.04 |
| Cc1cccc(NC2CCN(C(=O)Nc3cn[nH]c3)CC2)n1 | -26.7 |
| CN(Cc1nc2ccccc2o1)C1CCCN(c2cccnn2)C1 (stereo not given) | -9.43 |
| CCn1cnnc1CNC(=O)NC(C)c1ccc(Cl)s1 (stereo not given) | -23.1 |
| CC(O)CN1CCC(CNCc2ccc(C(N)=O)cc2)CC1 (stereo not given) | -9.83 |
| CCOc1ccccc1OC1CCN(C(=O)c2cc[nH]n2)CC1 | -4.53 |
| COc1ccc2c(c1)CCCN2Cc1nc2c(cnn2C)c(=O)[nH]1 | -3.3 |
| Cc1cccc(C2(NC(=O)CCN3C(=O)CCC3=O)CCCC2)c1 | -17.4 |
| CN(C(=O)c1ccccc1Cl)C1CCN(c2ccccn2)CC1 | -0.577 |
| Cc1nc(C)n(CC2CCCCN2CC(=O)N(C)Cc2ccco2)n1 (stereo not given) | 2.65 |
| CN(C)C(=O)[C@H]1C[C@H]2OCC[C@H]2N(Cc2ccc3c(c2)OCO3)C1 | -71.3 |
| Cn1cccc1C(=O)N1CCC2(CC1)CN(c1ccccn1)CCO2 | -10.8 |
| CN(C)C(=O)[C@@H]1CCO[C@@H]2CCN(CCc3ccccc3)C[C@@H]21 | -9.55 |
| Cc1cccc(CN2CCc3onc(CO)c3C2)n1 | 6.81 |
| Cc1noc([C@@H]2C[C@H]3CN(C(=O)C4CCN(C)CC4)C[C@H]3O2)n1 | -71.2 |
| COc1ccc(CN2CCC[C@@H]3CN(C(=O)c4ccco4)C[C@@H]32)cc1 | 1.44 |
| COCC(=O)N1C[C@H]2CN(Cc3csc(C)n3)C(=O)[C@H]2C1 | -77.2 |
| CC1CCN(c2nc3cn(Cc4cccc(F)c4)c(=O)c-3c[nH]2)CC1 | 4.52 |
| CCc1cnc(N2C[C@@H]3C[C@H](C(=O)N4CCOCC4)[C@H](C2)O3)nc1 | -104 |
